Data from ChEMBL document CHEMBL5370602, “Structure-Based Design of a Lead Compound Derived from Natural Schweinfurthins with Antitumor Properties That Target Oxysterol-Binding Protein” (J Med Chem, 2023).

Experiments:
[1] = Toxicity in immunodeficient nude mouse model xenografted with high alert medicated patient derived human GBM1 cells assessed as clinical symptoms at 42 mg/kg,po QD for 5 days; format: organism-based; conditions: in vivo, 120 h, time 5 day
Summary of the method: (§1)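 Female athymic nude mice bearing subcutaneous GBM1-HAM PDX fragments (20 mm³); treatment began day 11 post-implant at tumour volumes 75-196 mm³, 10 per group. Compound i.p. daily in cyclodextrin vehicle (17 days alone, 27 days in combination); temozolomide 42 mg/kg p.o. daily for 5 days in PBS/glucose/Tween 80. Calliper volumes three times weekly; body weight and clinical signs monitored.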

[2] = Toxicity in immunodeficient nude mouse model xenografted with high alert medicated patient derived human GBM1 cells assessed as body weight change at 42 mg/kg,po QD for 5 days; format: organism-based; conditions: in vivo, 120 h, time 5 day; summary of the method: as §1
[3] = Antitumor activity in high alert medicated patient derived human GBM1 cells xenografted in immunodeficient nude mouse model assessed as T/C ratio at 42 mg/kg,po QD for 5 days and measured from 9 to 11 days; conditions: time 5 day
[4] = Antitumor activity in high alert medicated patient derived human GBM1 cells xenografted in immunodeficient nude mouse model assessed as change in tumor volume at 42 mg/kg,po QD for 5 days and measured after 11 days relative to control; conditions: time 5 day
[5] = Antitumor activity in high alert medicated patient derived human GBM1 cells xenografted in immunodeficient nude mouse model assessed as tumor growth inhibition at 42 mg/kg,po QD for 5 days and measured from 9 to 11 days; conditions: GBM1, 120 h

Question: Which results are given for `Cn1nnc2c(C(N)=O)ncn2c1=O` [TEMOZOLOMIDE]?
Answer: Activity [1]: Non-Toxic; Activity [2]: Non-Toxic; T/C [3]: 62.43%; Activity [4]: 546.69%; TGDI at 42 mg/kg [5]: 1.34%
